Reference: ChEMBL document CHEMBL1150763, “Discovery of imidazo[1,5-c]imidazol-3-ones: weakly basic, orally active factor Xa inhibitors” (J Med Chem, 2008)

Tests used:
Plasma [1] = assay: Anticoagulant potency in human plasma assessed as concentration required to double the time to clot formation by PT assay; type: functional
Procedure, shortened: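 Human normal plasma mixed with compound dilutions in DMSO (1.5 µL into 48.5 µL), preincubated 4 min at 37 °C, clotting started with thromboplastin and timed on an automatic coagulometer. Prolongation relative to DMSO; concentration doubling clotting time derived by least-squares regression; mean of duplicates.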

[2] = Basicity, pKa by titration method; type: physicochemical
Plasma [3] = assay: Anticoagulant potency in mouse plasma assessed as concentration required to double the time to clot formation by PT assay; type: functional
CYP3A4 = CYP3A4 (Homo sapiens, UniProt P08684); assay: Inhibition of CYP3A4 expressed in human B-lymphoblastoid cells at 10 uM; type: ADME, cell-based
Procedure, shortened: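 Recombinant CYP3A4 (10 nM, from CYP3A4-expressing human B-lymphoblastoid cells) incubated with 100 µM testosterone and 10 µM test compound for 30 min at 37 °C; 6β-hydroxytestosterone formation quantified by HPLC-UV.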

Coagulation factor X = Coagulation factor X (Homo sapiens, UniProt P00742); assay: Inhibition of human factor 10a
Plasma [4] = assay: Anticoagulant activity in mouse plasma assessed as ratio of prothrombin time in drug to untreated control at 30 mg/kg, po; type: functional
Procedure, shortened: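 Male ICR mice (30-35 g), fasted >12 h, dosed orally at 30 mg/kg as suspension in 0.5% methylcellulose; vehicle controls. Citrated aortic blood drawn 1 h post-dose under pentobarbital anaesthesia, spun 1000g 10 min to platelet-poor plasma. PT on 50 µL plasma preincubated 4 min at 37 °C, started with thromboplastin; clotting time expressed relative to control group (n = 3).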

physchem = details: buffer, pH 7.4

Sequence of Coagulation factor X (P00742 41-179 limits assumed): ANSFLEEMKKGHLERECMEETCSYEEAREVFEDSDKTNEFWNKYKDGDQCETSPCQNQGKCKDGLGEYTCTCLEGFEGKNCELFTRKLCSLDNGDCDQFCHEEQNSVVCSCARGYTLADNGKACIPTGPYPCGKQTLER
Sequence of Coagulation factor X (P00742 235-488 limits assumed): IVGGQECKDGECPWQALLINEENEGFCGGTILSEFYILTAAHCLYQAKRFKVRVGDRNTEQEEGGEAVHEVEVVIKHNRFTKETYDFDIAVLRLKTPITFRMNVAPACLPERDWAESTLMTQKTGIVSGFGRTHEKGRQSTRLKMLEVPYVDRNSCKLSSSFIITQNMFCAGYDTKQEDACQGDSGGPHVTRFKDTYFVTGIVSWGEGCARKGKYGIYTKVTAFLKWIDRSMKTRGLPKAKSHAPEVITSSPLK
Sequence of CYP3A4 (P08684 whole entry): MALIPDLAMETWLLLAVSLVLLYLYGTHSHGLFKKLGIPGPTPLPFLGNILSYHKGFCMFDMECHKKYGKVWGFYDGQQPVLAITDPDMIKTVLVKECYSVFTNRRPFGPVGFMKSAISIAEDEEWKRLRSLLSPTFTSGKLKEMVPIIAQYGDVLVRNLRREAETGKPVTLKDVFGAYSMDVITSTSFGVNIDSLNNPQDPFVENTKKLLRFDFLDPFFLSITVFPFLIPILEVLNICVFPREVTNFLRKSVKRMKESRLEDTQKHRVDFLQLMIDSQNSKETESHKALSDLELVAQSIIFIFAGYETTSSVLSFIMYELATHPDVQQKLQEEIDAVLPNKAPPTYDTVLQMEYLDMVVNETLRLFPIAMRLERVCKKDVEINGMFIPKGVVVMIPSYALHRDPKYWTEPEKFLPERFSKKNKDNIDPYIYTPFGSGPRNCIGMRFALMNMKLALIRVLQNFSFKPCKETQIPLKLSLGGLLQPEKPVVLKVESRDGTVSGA

pKa [2] | inhibition at 10 µM (CYP3A4) | IC50 (Coagulation factor X) | logD (physchem) | Structure (SMILES) | Activity (Plasma [1]) | Activity (Plasma [3]) | Ratio (Plasma [4])
8.2 | 25% |  |  | Cc1ncc(C2CCN(C(=O)CCS(=O)(=O)c3ccc4cc(Cl)ccc4c3)CC2)n1C | 0.56 µM | 3.4 µM | 
 |  | 1600 nM |  | O=C(CCS(=O)(=O)c1ccc2cc(Cl)ccc2c1)N1CCC(c2ncc[nH]2)CC1 | >10 µM |  | 
 | 34% | 170 nM |  | Cc1nccn1C1CCN(C(=O)CCS(=O)(=O)c2ccc3cc(Cl)ccc3c2)CC1 | 0.99 µM | 3.3 µM | 1.1
5 | 38% | 6.9 nM | 2.1 | Cc1ncc2n1C(=O)N(N1CCN(C(=O)CCS(=O)(=O)c3ccc4cc(Cl)ccc4c3)CC1)C2 | 0.61 µM | 0.9 µM | 2.8
6.9 |  | 170 nM | 2 | O=C(CCS(=O)(=O)c1ccc2cc(Cl)ccc2c1)N1CCC(c2cnc[nH]2)CC1 | 3 µM |  | 
